NTR1 ag – agonists of human NTR1, primary screen, imaging, U2OS cells, beta-arrestin-GFP, high content | 330,000 compounds, 0.17% hits | NTR1-U2OS beta-arrestin-GFP spot imaging, agonist mode | Neurotensin receptor type 1 (Homo sapiens), P30989 | activation, % at 20 µM;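 active means activation at or above 40% of the spot to cytoplasm intensity ratio, with at least 20 cells analyzed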
APJ agonist – agonists of human apelin receptor APJ, primary screen, CHO-K1 cells, PathHunter beta-arrestin, luminescence. P35414. 0% DMSO wells, 100% apelin. activation, % at 20 µM. 330,000 compounds, 0.11% hits;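 active means activation more than six SD over the plate average, tested at 20 µM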
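Assay system – PathHunter CHO-K1 APJ (AGTRL-1) beta-arrestin reporter cells · Compound – one dose, 20 µM compound, 1% DMSO · Timing – compound 90 min 25 °C, reagent 1 h · Measured by – luminescence from split beta-galactosidase complementation, Galacton Star/Emerald II substrate · Measure – beta-arrestin recruitment to APJ as agonist activity, luminescent signal · Benchmarks – DMSO vs Apelin-13 10 nM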
m5-HT2A agonist – mouse Htr2a agonists via beta-arrestin recruitment, primary screen, cell-based, luminescence; 5-hydroxytryptamine receptor 2A (Mus musculus), P35363; CHO-K1 mHTR2A beta-arrestin complementation; percent of 30 µM serotonin response; activation, % at 7.6 µM; 360,000 compounds, 0.66% hits; AID 624169, 2012;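 active means activation above a run cutoff, the mean activation of all tested compounds plus 3 SD, cut at about 14% in these data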
Target sequence (P35363 whole entry, looked up): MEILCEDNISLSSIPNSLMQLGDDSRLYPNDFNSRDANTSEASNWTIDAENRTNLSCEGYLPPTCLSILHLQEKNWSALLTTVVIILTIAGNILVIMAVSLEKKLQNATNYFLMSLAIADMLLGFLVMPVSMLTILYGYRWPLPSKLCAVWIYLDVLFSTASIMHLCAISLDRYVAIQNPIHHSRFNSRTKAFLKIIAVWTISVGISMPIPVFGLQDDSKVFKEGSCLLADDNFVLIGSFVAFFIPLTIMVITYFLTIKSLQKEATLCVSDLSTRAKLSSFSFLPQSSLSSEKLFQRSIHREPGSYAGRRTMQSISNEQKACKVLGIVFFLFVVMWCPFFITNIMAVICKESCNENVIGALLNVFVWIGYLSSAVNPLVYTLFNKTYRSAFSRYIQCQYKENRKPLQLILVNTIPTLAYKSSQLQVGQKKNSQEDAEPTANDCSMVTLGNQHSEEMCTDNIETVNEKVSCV
CXCR6 block – CXCR6 receptor inhibitors, primary screen, cell-based, beta-arrestin, luminescence, CHO-K1 PathHunter, 1536-well. inhibition, % at 20 µM. 360,000 compounds, 0.36% hits. AID 602244, 2012; in the data active means inhibition above about 34%, passing the limit was not always enough;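 further: antagonist mode with CXCL16 agonist at 10 nM final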
CCR6 antag – CCR6 receptor antagonists, primary screen, cell-based, CHO-K1, luminescence, beta-arrestin, uHTS | 340,000 compounds, 0.49% hits | CHO-K1 CCR6 PathHunter beta-arrestin, CCL20-stimulated | inhibition, % at 20 µM | AID 493098, 2011;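 active means compounds whose inhibition of the agonist-driven luminescence signal at 20 µM reaches about 50%, limit read from the data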;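 further: cells stimulated with CCL20 at 14 nM final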
APJ antag – antagonists of human apelin receptor APJ, primary screen, CHO-K1 cells, beta-arrestin complementation, luminescence; 330,000 compounds, 0.32% hits; inhibition, % at 20 µM; AID 2521, 2010; P35414;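 active means inhibition above about 40% at 20 µM, limit read from the data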;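 further: cells challenged with 10 nM apelin-13 agonist together with compound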
APJ ag confirm – agonists of human apelin receptor APJ, confirmation, cell-based, single concentration, CHO-K1, beta-arrestin, luminescence | shares compounds with APJ agonist | AID 2764, 2010 | activation, % at 20 µM | 310 compounds, 10% hits | CHO-K1 APJ PathHunter beta-arrestin;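 active means activation above 40%, taking the highest of four retests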
Each line names hits and unclear results; the compound was inactive in the other large screens (follow-up assays come after a bar, where shown). Rows were chosen to be rich in hits. Some 1.5% of all compounds tested hit in one or more screens of this group.

CCN(CC)C(=O)CSc1nnc(-c2ccccn2)n1-c1ccccc1OC	none
COc1ccc(OCCCC(=O)Nc2nc(-c3ccccn3)cs2)cc1	none
C=CCSc1nc(O)c(CC)c(=O)n1C(C)CC (centres undefined)	APJ agonist 76 | APJ ag confirm 49
COc1ccc(/C=C/c2onc(C)c2S(=O)(=O)N2CCC(C(=O)N3CCC(C)CC3)CC2)cc1	none
COc1ccc(CCN2CCC(Nc3nc4ccccc4n3Cc3ccc(F)cc3)CC2)cc1	APJ agonist 32 | APJ ag confirm inactive
Cc1ccc(/C=N/NC(=O)CSc2nnc(-c3ccc(Cl)cc3)n2-c2ccc(Cl)cc2)o1	APJ agonist 28 | APJ ag confirm 163
CCCCC1=CC2=CC(=O)C(C)(OC(=O)CC)C(=O)C2=CN1C1CCCCC1 (centres undefined)	APJ agonist 125 | APJ ag confirm 54
COC(=O)C1(C(=O)OC)C[C@H](/C=C/c2ccccc2)N(Cc2ccccc2OC)[C@@H]1c1ccccc1	none (no result: NTR1 ag, APJ agonist, CXCR6 block, CCR6 antag, APJ antag)
CCCCCCc1cc2cc(-c3nnc(-c4ccccc4OC)o3)c(=O)oc2cc1O	none
CCOc1ccc2[nH]c(=O)c(CN(Cc3ccco3)Cc3nnnn3Cc3ccccc3)cc2c1	none
N/C(=N\OC(=O)c1cccc(F)c1)c1cccc([N+](=O)[O-])c1	APJ agonist 15 | APJ ag confirm inactive
COC(=O)CCCC1=CC2=CC(=O)C(C)(OC(=O)c3cccs3)C(=O)C2=CN1C1CCCCC1 (centres undefined)	APJ agonist 92 | APJ ag confirm inactive
CCN1/C(=C2\C(=O)N(C)C(=S)N2C)C=Cc2cc(OC)ccc21	none
Cn1c(NCc2c[nH]c3ccccc23)nc2ccccc21	APJ agonist 22 | APJ ag confirm inactive
N/C(=N\OC(=O)c1cc(-c2ccccc2)nc2ccccc12)c1ccc(Cl)cc1	APJ agonist 16 | APJ ag confirm inactive
CCN(C(=O)Cn1cc(C(=O)C(=O)N2CCOCC2)c2ccccc21)c1ccccc1	none
COC(=O)c1cnc(Oc2ccc(NC(=O)NC(=O)c3ccccc3Cl)cc2)cc1C(F)(F)F	APJ agonist 20 | APJ ag confirm inactive
O=C1CN2NC(=S)N(c3ccccc3)C2=CN1c1ccc(Cl)cc1	none
Cc1ccc(S(=O)(=O)Nc2nc(-c3ccccc3)cs2)cc1	APJ agonist 30 | APJ ag confirm 55
Cc1cc(C)n(-c2nc(NC(C)C)nc(NC(C)C)n2)n1	none
CN(C)CCCN(C(=O)c1ccc(Cl)s1)c1nc2cc3c(cc2s1)OCO3	none
CCOc1ncccc1C(=O)Nc1cc(S(=O)(=O)N2CCCCC2)ccc1OC	APJ agonist 25 | APJ ag confirm inactive
N#Cc1cc2cc3ccccc3nc2n2c(=O)c3ccccc3nc12	APJ agonist 15 | APJ ag confirm inactive
COc1ccc(COC(=O)C2=C(C)NC(=O)NC2c2ccc(F)cc2)cc1 (centres undefined)	APJ agonist 23 | APJ ag confirm inactive
N/C(=N\OC(=O)c1ccc2ccccc2c1)c1ccccc1Cl	APJ agonist 43 | APJ ag confirm inactive
Cc1cc(NC(=O)Cn2nc([N+](=O)[O-])c(Br)c2C)no1	none
O=C(Nc1ccncc1)c1cc2ccccc2cc1O	APJ agonist 47 | APJ ag confirm inactive
CCOC(=O)C1=C(C)N=c2s/c(=C/c3ccco3)c(=O)n2C1c1cccc(OC)c1 (centres undefined)	none (no result: m5-HT2A agonist, CXCR6 block)
Cc1cc(=O)n2nc(N3CCC(C(=O)NCc4ccccc4F)CC3)sc2n1	none

Screening data as filed in PubChem.
